The text below walks through data of ChEMBL document CHEMBL1131103, “Synthesis and biological evaluation of 2-acyl analogues of paclitaxel (Taxol)” (J Med Chem, 1998).

The subject of assay [1] is Panel colon (Carcinoma cell lines). In words: Cytotoxic activity was measured against human colon carcinoma cell lines. The assay is classed as functional, cell-based. A digest of the protocol:
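HCT116 colon carcinoma monolayers in 96-well plates, 48 h at 37 °C under 5% CO₂. Cell protein measured. IC₅₀ = concentration giving 50% inhibition of the increase in cell protein.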

The subject of assay [2] is Panel ovarian (Carcinoma cell lines). In words: Cytotoxic activity was measured against human Ovarian carcinoma cell lines. The assay is classed as functional, cell-based. A digest of the protocol: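 Ovarian carcinoma line 1A9, a subclone of A2780, grown as monolayers in 96-well plates for 96 h at 37 °C, 5% CO₂. Cell protein quantitated (Skehan method). IC₅₀ = concentration inhibiting the increase in cell protein by 50%.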

The species named for assay [3] is Bos taurus. In words: Polymerizing activity of tubulin in glutamate against bovine brain tubulin homogenate was measured at 0.4 M concentrations. The assay is classed as functional. A digest of the protocol: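 Purified, electrophoretically homogeneous bovine brain tubulin assembled at room temperature without GTP or Mg²⁺ in 0.4 M monosodium glutamate (from 2 M stock, pH 6.6). Polymer pelleted by centrifugation. IC₅₀ = drug concentration lowering supernatant protein by 50% versus no-drug control. Up to 40 µM. At least three independent experiments, or at least two where IC₅₀ exceeded 40 µM.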

Assay [4] has as its system ptx-10/22. In words: Relative resistance was measured against human paclitaxel-resistant cell lines. The class given is functional, cell-based. As to conditions: 1A9(PTX22).
For assay [5], the species on record is Bos taurus. Put plainly: Polymerizing activity of microtubule protein against the twice cycled microtubule protein. The assay is classed as functional. A digest of the protocol:
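Twice-cycled microtubule protein, stored in liquid nitrogen, at 1.0 mg/mL final in 0.1 M MES, 1 mM EGTA, 0.5 mM MgCl₂, pH 6.6, 37 °C, no GTP. Compound at 2.5, 5.0 and 10 µM. Absorbance read every 10 s and initial linear slopes taken. EC0.01 = interpolated concentration giving an initial slope of 0.01 A unit/min.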

Assay [6] concerns Burkitts lymphoma cell. In words: Cytotoxic activity against was measured human Burkitt lymphoma cell lines. The assay is classed as functional, cell-based. A digest of the protocol: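 CA46 Burkitt lymphoma cells in 5.0-mL suspension culture, counted after 24 h at 37 °C under 5% CO₂. IC₅₀ = drug concentration halving the increase in cell number. Highest concentration 100 nM. At least two independent experiments.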

The species entered for assay [7] is Bos taurus. Put plainly: Polymerizing activity of tubulin in glutamate against bovine brain tubulin homogenate was measured at 0.8M concentrations. The class given is functional. A digest of the protocol: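 Bovine brain tubulin, purified to electrophoretic homogeneity, in 0.8 M monosodium glutamate (from 2 M stock, pH 6.6), room temperature, no GTP. Polymer removed by centrifugation. IC₅₀ = concentration reducing supernatant protein by 50% relative to drug-free control. Maximum 40 µM. At least three independent experiments, or at least two for IC₅₀ over 40 µM.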

Usually IC50 stands for the concentration that inhibits the measured activity by half. In the case of `CC(=O)O[C@H]1C(=O)[C@@]2(C)[C@H]([C@H](OC(=O)c3ccc(Cl)c(Cl)c3)[C@]3(O)C[C@H](OC(=O)[C@H](O)[C@@H](NC(=O)c4ccccc4)c4ccccc4)C(C)=C1C3(C)C)[C@]1(OC(C)=O)CO[C@@H]1C[C@@H]2O`, the IC50 in assay [1] was 0.77 relative to paclitaxel; in assay [2] it was 1 relative to paclitaxel; in assay [3] it was 0.41 relative to paclitaxel. In addition, the relative resistance in assay [4] came out at 0.27. Moreover, in assay [5], the EC0.01 (relative to paclitaxel) amounted to 0.76.
For the compound `CC(=O)O[C@H]1C(=O)[C@@]2(C)[C@H]([C@H](OC(=O)c3cc(F)ccc3F)[C@]3(O)C[C@H](OC(=O)[C@H](O)[C@@H](NC(=O)c4ccccc4)c4ccccc4)C(C)=C1C3(C)C)[C@]1(OC(C)=O)CO[C@@H]1C[C@@H]2O`, the IC50 in assay [1] is 0.44 relative to paclitaxel; in assay [6] it was 0.67 relative to paclitaxel; in assay [2], 0.67 relative to paclitaxel; in assay [3], 0.29 relative to paclitaxel. Besides, the relative resistance in assay [4] turned out to be 0.57. In addition, the EC0.01 (relative to paclitaxel) in assay [5] came out at 0.34.
Consider `CC(=O)O[C@H]1C(=O)[C@@]2(C)[C@H]([C@H](OC(=O)c3ccc(O)cc3)[C@]3(O)C[C@H](OC(=O)[C@H](O)[C@@H](NC(=O)c4ccccc4)c4ccccc4)C(C)=C1C3(C)C)[C@]1(OC(C)=O)CO[C@@H]1C[C@@H]2O`, for which the IC50 in assay [1] was 52 relative to paclitaxel; in assay [7], > 8.9 relative to paclitaxel; in assay [6], 3 relative to paclitaxel; in assay [2], 31 relative to paclitaxel; in assay [3] it was > 1.7 relative to paclitaxel. The EC0.01 (relative to paclitaxel) in assay [5] came out at 19.
Take `CC(=O)O[C@H]1C(=O)[C@@]2(C)[C@H]([C@H](OC(=O)c3cccc(Cl)c3)[C@]3(O)C[C@H](OC(=O)[C@H](O)[C@@H](NC(=O)c4ccccc4)c4ccccc4)C(C)=C1C3(C)C)[C@]1(OC(C)=O)CO[C@@H]1C[C@@H]2O`: the IC50 in assay [1] was 1.7 relative to paclitaxel; in assay [6] it was 0.67 relative to paclitaxel; in assay [2], 0.05 relative to paclitaxel; in assay [3] it was 0.3 relative to paclitaxel. The same compound yielded a relative resistance in assay [4] of 2.9. This compound also had an EC0.01 (relative to paclitaxel) in assay [5] of 0.92.
In the case of `CC(=O)O[C@H]1C(=O)[C@@]2(C)[C@H]([C@H](OC(=O)c3cccc(N=[N+]=[N-])c3)[C@]3(O)C[C@H](OC(=O)[C@H](O)[C@@H](NC(=O)c4ccccc4)c4ccccc4)C(C)=C1C3(C)C)[C@]1(OC(C)=O)CO[C@@H]1C[C@@H]2O`, the IC50 in assay [1] was 1.4 relative to paclitaxel; in assay [6], 0.17 relative to paclitaxel; in assay [2], 0.18 relative to paclitaxel; in assay [3] it was 0.2 relative to paclitaxel. Besides, the relative resistance in assay [4] is 0.27. The compound also yielded an EC0.01 (relative to paclitaxel) in assay [5] of 0.37.
Take `CC(=O)O[C@H]1C(=O)[C@@]2(C)[C@H]([C@H](OC(=O)c3cc(Cl)cc(Cl)c3)[C@]3(O)C[C@H](OC(=O)[C@H](O)[C@@H](NC(=O)c4ccccc4)c4ccccc4)C(C)=C1C3(C)C)[C@]1(OC(C)=O)CO[C@@H]1C[C@@H]2O`: the IC50 was 0.51 relative to paclitaxel in assay [1], 0.67 relative to paclitaxel in assay [6], 0.38 relative to paclitaxel in assay [2] and 0.91 relative to paclitaxel in assay [3]. This compound also gave a relative resistance in assay [4] of 0.48. The compound also displayed an EC0.01 (relative to paclitaxel) in assay [5] of 0.44.
For the compound `CC(=O)O[C@H]1C(=O)[C@@]2(C)[C@H]([C@H](OC(=O)c3ccccc3N=[N+]=[N-])[C@]3(O)C[C@H](OC(=O)[C@H](O)[C@@H](NC(=O)c4ccccc4)c4ccccc4)C(C)=C1C3(C)C)[C@]1(OC(C)=O)CO[C@@H]1C[C@@H]2O`, the IC50 was 0.36 relative to paclitaxel in assay [1], 0.77 relative to paclitaxel in assay [2] and 0.38 relative to paclitaxel in assay [3]. Besides, the relative resistance in assay [4] amounted to 0.67. Also, in assay [5], the EC0.01 (relative to paclitaxel) came out at 0.7.
Take `CC(=O)O[C@H]1C(=O)[C@@]2(C)[C@H]([C@H](OC(=O)c3ccc(Cl)cc3)[C@]3(O)C[C@H](OC(=O)[C@H](O)[C@@H](NC(=O)c4ccccc4)c4ccccc4)C(C)=C1C3(C)C)[C@]1(OC(C)=O)CO[C@@H]1C[C@@H]2O`: the IC50 in assay [7] was > 8.9 relative to paclitaxel; in assay [6] it was 1.3 relative to paclitaxel; in assay [2], 7.6 relative to paclitaxel; in assay [3], > 1.7 relative to paclitaxel.
Regarding `COc1ccc(OC)c(C(=O)O[C@H]2[C@@H]3[C@]4(OC(C)=O)CO[C@@H]4C[C@H](O)[C@@]3(C)C(=O)[C@H](OC(C)=O)C3=C(C)[C@@H](OC(=O)[C@H](O)[C@@H](NC(=O)c4ccccc4)c4ccccc4)C[C@]2(O)C3(C)C)c1`, the IC50 is 0.14 relative to paclitaxel in assay [1], 0.67 relative to paclitaxel in assay [6], 0.12 relative to paclitaxel in assay [2] and 0.2 relative to paclitaxel in assay [3]. The compound further came in with a relative resistance in assay [4] of 0.76. Also, the EC0.01 (relative to paclitaxel) in assay [5] was found to be 0.5.
Turning to `CC(=O)O[C@H]1C(=O)[C@@]2(C)[C@H]([C@H](OC(=O)c3cccc(Br)c3)[C@]3(O)C[C@H](OC(=O)[C@H](O)[C@@H](NC(=O)c4ccccc4)c4ccccc4)C(C)=C1C3(C)C)[C@]1(OC(C)=O)CO[C@@H]1C[C@@H]2O`, the IC50 in assay [1] was 0.32 relative to paclitaxel; in assay [2], 0.32 relative to paclitaxel; in assay [3] it was 0.24 relative to paclitaxel. In assay [4], this compound returned a relative resistance of 0.42. Moreover, in assay [5], the EC0.01 (relative to paclitaxel) is 0.8.
As for `COc1cc(C(=O)O[C@H]2[C@@H]3[C@]4(OC(C)=O)CO[C@@H]4C[C@H](O)[C@@]3(C)C(=O)[C@H](OC(C)=O)C3=C(C)[C@@H](OC(=O)[C@H](O)[C@@H](NC(=O)c4ccccc4)c4ccccc4)C[C@]2(O)C3(C)C)cc(OC)c1OC`, the IC50 in assay [1] is 110 relative to paclitaxel; in assay [7] it was > 8.9 relative to paclitaxel; in assay [6], > 3.3 relative to paclitaxel; in assay [2], > 48 relative to paclitaxel; in assay [3], > 1.7 relative to paclitaxel. This compound yielded an EC0.01 (relative to paclitaxel) in assay [5] of 32.
For `CC(=O)O[C@H]1C(=O)[C@@]2(C)[C@H]([C@H](OC(=O)c3cc(F)cc(F)c3)[C@]3(O)C[C@H](OC(=O)[C@H](O)[C@@H](NC(=O)c4ccccc4)c4ccccc4)C(C)=C1C3(C)C)[C@]1(OC(C)=O)CO[C@@H]1C[C@@H]2O`, the IC50 in assay [1] is 0.36 relative to paclitaxel; in assay [2], 0.12 relative to paclitaxel; in assay [3] it was 0.29 relative to paclitaxel. Further, in assay [4], the relative resistance was 1.1. The compound further had an EC0.01 (relative to paclitaxel) in assay [5] of 0.6.
On to `CC(=O)O[C@H]1C(=O)[C@@]2(C)[C@H]([C@H](OC(=O)c3cccc(F)c3F)[C@]3(O)C[C@H](OC(=O)[C@H](O)[C@@H](NC(=O)c4ccccc4)c4ccccc4)C(C)=C1C3(C)C)[C@]1(OC(C)=O)CO[C@@H]1C[C@@H]2O`, for which the IC50 is 0.55 relative to paclitaxel in assay [1], > 8.9 relative to paclitaxel in assay [7], 14 relative to paclitaxel in assay [2] and > 1.7 relative to paclitaxel in assay [3]. For the same compound, in assay [5], the EC0.01 (relative to paclitaxel) was 0.8.
As to `COc1cccc(C(=O)O[C@H]2[C@@H]3[C@]4(OC(C)=O)CO[C@@H]4C[C@H](O)[C@@]3(C)C(=O)[C@H](OC(C)=O)C3=C(C)[C@@H](OC(=O)[C@H](O)[C@@H](NC(=O)c4ccccc4)c4ccccc4)C[C@]2(O)C3(C)C)c1`, the IC50 in assay [1] is 0.35 relative to paclitaxel; in assay [6], 0.27 relative to paclitaxel; in assay [2], 0.095 relative to paclitaxel; in assay [3], 0.22 relative to paclitaxel. In assay [4], this compound gave a relative resistance of 0.71. This compound also returned an EC0.01 (relative to paclitaxel) in assay [5] of 0.5.
As to `CC(=O)O[C@H]1C(=O)[C@@]2(C)[C@H]([C@H](OC(=O)c3cccc(C#N)c3)[C@]3(O)C[C@H](OC(=O)[C@H](O)[C@@H](NC(=O)c4ccccc4)c4ccccc4)C(C)=C1C3(C)C)[C@]1(OC(C)=O)CO[C@@H]1C[C@@H]2O`, the results for the concentration for half-maximal inhibition (IC50) in assay [1], in assay [2] and in assay [3] were 1.1 relative to paclitaxel, 0.32 relative to paclitaxel and 0.63 relative to paclitaxel, respectively. This compound returned a relative resistance in assay [4] of 1.3. For the same compound, in assay [5], the EC0.01 (relative to paclitaxel) is 1.
